ChEMBL document CHEMBL1629556 (2008)
Values after ≈ are worked out from the molar mass of the structure shown. Active and inactive are the calls of the source. No cut-off for these calls is given here.

Assays:
Staphylococcus aureus [1] = experiment: Antibacterial activity against Staphylococcus aureus isolate 1306 by agar dilution method; assay type: functional
Staphylococcus aureus [2] = experiment: Antibacterial activity against Staphylococcus aureus isolate 6083 by agar dilution method; assay type: functional
Staphylococcus aureus [3] = experiment: Antibacterial activity against Staphylococcus aureus isolate 1326 infected in Wistar rat thigh infection model assessed as bacterial load per gram of thigh at 200 mg/kg, sc administered 2 hrs postinfection and every 6 hrs thereafter for 1 day measured after 24 hrs (reference value: 8.6%); assay type: functional; conditions: route subcutaneous
Staphylococcus aureus [4] = experiment: Effect on growth of against Staphylococcus aureus isolate 4666 assessed as highest compound concentration at which cell growth occurred measured after 48 hrs in presence of 2% NaCl; assay type: functional
How it was run: (§1)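 Inocula of about 10^8 to 10^6 CFU came from a 4 McFarland suspension. Colonies were counted after 48 h at 35°C. Three runs, median CFU.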

Staphylococcus aureus [5] = experiment: Antibacterial activity against Staphylococcus aureus isolate 4666 by agar dilution method; assay type: functional
Staphylococcus aureus [6] = experiment: Effect on growth of Staphylococcus aureus isolate 1326 assessed as highest compound concentration at which cell growth occurred measured after 48 hrs; assay type: functional
How it was run: (§2)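 Overnight cultures were set to 4 McFarland in cation-adjusted MH broth and spread at about 10^8, 10^7 and 10^6 CFU, or 10^4 if growth was confluent. Colonies were counted after 48 h at 35°C. Three runs, median CFU.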

Staphylococcus aureus [7] = experiment: Antibacterial activity against Staphylococcus aureus isolate 1552 by agar dilution method; assay type: functional
Staphylococcus aureus [8] = experiment: Antibacterial activity against Staphylococcus aureus isolate 29213 infected in Wistar rat thigh infection model assessed as bacterial load per gram of thigh at 200 mg/kg, sc administered 2 hrs postinfection and every 6 hrs thereafter for 1 day measured after 24 hrs (reference value: 8.6%); assay type: functional; conditions: route subcutaneous
Staphylococcus aureus [9] = experiment: Antibacterial activity against Staphylococcus aureus isolate 6083 assessed as reduction in bacterial count at 20 ug/ml after 24 hrs by time-kill assay; assay type: functional, organism-based
How it was run: (§3)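 Overnight Mueller-Hinton broth cultures were diluted in cation-adjusted MH broth. About 10^6 to 10^7 CFU went into MH broth with 20 μg/ml dicloxacillin at 35°C. Viable counts were made by spreading 0.1 ml at 0, 1, 3, 6, 9, 14, 24, 30, 42 and 48 h. Three runs, with the median CFU plotted semilogarithmically.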

Staphylococcus aureus [10] = experiment: Antibacterial activity against Staphylococcus aureus isolate 4666 assessed as reduction in bacterial count at 20 ug/ml after 24 hrs by time-kill assay; assay type: functional, organism-based; how it was run: as §3
Staphylococcus aureus [11] = experiment: Effect on growth of Staphylococcus aureus isolate 1306 assessed as highest compound concentration at which cell growth occurred measured after 48 hrs; assay type: functional; how it was run: as §2
Staphylococcus aureus [12] = experiment: Effect on growth of Staphylococcus aureus isolate 1326 assessed as highest compound concentration at which cell growth occurred measured after 48 hrs in presence of 2% NaCl; assay type: functional; how it was run: as §1
Staphylococcus aureus [13] = experiment: Antibacterial activity against Staphylococcus aureus isolate 4666 infected in Wistar rat thigh infection model assessed as bacterial load per gram of thigh at 200 mg/kg, sc administered 2 hrs postinfection and every 6 hrs thereafter for 1 day measured after 24 hrs (reference value: 8.6%); assay type: functional; conditions: route subcutaneous
Staphylococcus aureus [14] = experiment: Antibacterial activity against Staphylococcus aureus isolate 2712 assessed as reduction in bacterial count at 20 ug/ml after 24 hrs by time-kill assay; assay type: functional, organism-based; how it was run: as §3
Staphylococcus aureus [15] = experiment: Antibacterial activity against mecA-negative Staphylococcus aureus isolate 29213 assessed as reduction in bacterial count at 20 ug/ml after 24 hrs by time-kill assay; assay type: functional, organism-based; how it was run: as §3
Staphylococcus aureus [16] = experiment: Antibacterial activity against Staphylococcus aureus isolate 1326 assessed as reduction in bacterial count at 20 ug/ml after 24 hrs by time-kill assay; assay type: functional, organism-based; how it was run: as §3
Staphylococcus aureus [17] = experiment: Antibacterial activity against Staphylococcus aureus isolate 1552 infected in Wistar rat thigh infection model assessed as bacterial load per gram of thigh at 200 mg/kg, sc administered 2 hrs postinfection and every 6 hrs thereafter for 1 day measured after 24 hrs (reference value: 8.6%); assay type: functional; conditions: route subcutaneous
Staphylococcus aureus [18] = experiment: Antibacterial activity against Staphylococcus aureus isolate 2712 infected in Wistar rat thigh infection model assessed as bacterial load per gram of thigh at 200 mg/kg, sc administered 2 hrs postinfection and every 6 hrs thereafter for 1 day measured after 24 hrs (reference value: 8.6%); assay type: functional; conditions: route subcutaneous
Staphylococcus aureus [19] = experiment: Effect on growth of mecA-negative Staphylococcus aureus isolate 29213 by assessed as highest compound concentration at which cell growth occurred measured after 48 hrs; assay type: functional; how it was run: as §2
Staphylococcus aureus [20] = experiment: Antibacterial activity against mecA-negative Staphylococcus aureus isolate 29213 by agar dilution method; assay type: functional
Staphylococcus aureus [21] = experiment: Antibacterial activity against Staphylococcus aureus isolate 1552 assessed as reduction in bacterial count at 20 ug/ml after 24 hrs by time-kill assay; assay type: functional, organism-based; how it was run: as §3
Staphylococcus aureus [22] = experiment: Effect on growth of Staphylococcus aureus isolate 1552 assessed as highest compound concentration at which cell growth occurred measured after 48 hrs; assay type: functional; how it was run: as §2
Staphylococcus aureus [23] = experiment: Effect on growth of Staphylococcus aureus isolate 4666 assessed as highest compound concentration at which cell growth occurred measured after 48 hrs; assay type: functional; how it was run: as §2
Staphylococcus aureus [24] = experiment: Antibacterial activity against Staphylococcus aureus isolate 2712 by agar dilution method; assay type: functional
Staphylococcus aureus [25] = experiment: Antibacterial activity against Staphylococcus aureus isolate 1306 assessed as reduction in bacterial count at 20 ug/ml after 24 hrs by time-kill assay; assay type: functional, organism-based; how it was run: as §3
Staphylococcus aureus [26] = experiment: Antibacterial activity against Staphylococcus aureus isolate 6083 infected in Wistar rat thigh infection model assessed as bacterial load per gram of thigh at 200 mg/kg, sc administered 2 hrs postinfection and every 6 hrs thereafter for 1 day measured after 24 hrs (reference value: 8.6%); assay type: functional; conditions: route subcutaneous
Staphylococcus aureus [27] = experiment: Antibacterial activity against Staphylococcus aureus isolate 1306 infected in Wistar rat thigh infection model assessed as bacterial load per gram of thigh at 200 mg/kg, sc administered 2 hrs postinfection and every 6 hrs thereafter for 1 day measured after 24 hrs (reference value: 8.6%); assay type: functional; conditions: route subcutaneous
Staphylococcus aureus [28] = experiment: Antibacterial activity against Staphylococcus aureus isolate 1326 by agar dilution method; assay type: functional
How it was run: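 mecA-positive clinical isolate collected October–November 2006, species confirmed on Vitek 2. MIC determined by agar dilution following CLSI guidelines, with 2-μg/ml concentration steps from 2 to 16 μg/ml.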

## Cc1onc(-c2ccccc2)c1C(=O)N[C@@H]1C(=O)N2[C@@H]1SC(C)(C)[C@@H]2C(=O)O [OXACILLIN]
Staphylococcus aureus [1]
  MIC: 0.5 µg/mL (≈ 1.25 µM)
Staphylococcus aureus [2]
  MIC: 6 µg/mL (≈ 14.9 µM)
Staphylococcus aureus [3]
  Activity: 4.3%
Staphylococcus aureus [4]
  Activity: 2 µg/mL
Staphylococcus aureus [5]
  MIC: 1 µg/mL (≈ 2.49 µM)
Staphylococcus aureus [6]
  Activity: 0.5 µg/mL
Staphylococcus aureus [7]
  MIC: 1 µg/mL (≈ 2.49 µM)
Staphylococcus aureus [8]
  Activity: 12.4%
Staphylococcus aureus [9]
  inhibition: Active
Staphylococcus aureus [10]
  inhibition: Active
Staphylococcus aureus [11]
  Activity: 32 µg/mL
Staphylococcus aureus [12]
  Activity: 1 µg/mL
Staphylococcus aureus [13]
  Activity: 10.4%
Staphylococcus aureus [14]
  inhibition: inactive
Staphylococcus aureus [15]
  inhibition: Active
Staphylococcus aureus [16]
  inhibition: Active
Staphylococcus aureus [17]
  Activity: 9.1%
Staphylococcus aureus [18]
  Activity: 8.8%
Staphylococcus aureus [19]
  Activity: 0.5 µg/mL
Staphylococcus aureus [20]
  MIC: 0.125 µg/mL (≈ 0.311 µM)
Staphylococcus aureus [21]
  inhibition: Active
Staphylococcus aureus [22]
  Activity: 64 µg/mL
Staphylococcus aureus [23]
  Activity: 1 µg/mL
Staphylococcus aureus [24]
  MIC: 256 µg/mL (≈ 638 µM)
Staphylococcus aureus [25]
  inhibition: Active
Staphylococcus aureus [26]
  Activity: 6.2%
Staphylococcus aureus [27]
  Activity: 9.7%
Staphylococcus aureus [28]
  MIC: 0.25 µg/mL (≈ 0.623 µM)
